Source: ChEMBL document CHEMBL1146142, “Synthesis of miltirone analogues as inhibitors of Cdc25 phosphatases” (Bioorg Med Chem Lett, 2006)

Experiments:
A549 = assay: Cytotoxicity against A549 cell line; assay type: functional, cell-based; conditions: Homo sapiens
In short: (§1)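 Tumor cells trypsinized and seeded at 3000 cells/well; after attachment, exposed to a range of compound concentrations for 72 h. MTT (5 mg/mL) was added and incubated 3 h, then medium was removed and formazan dissolved in DMSO. Absorbance read at 550 nm with […] reference.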

[1] = target: T1, M-phase inducer phosphatase 2 (Homo sapiens, UniProt P30305); assay: Inhibitory activity against human Cdc25B phosphatase
T1 sequence (P30305 whole entry): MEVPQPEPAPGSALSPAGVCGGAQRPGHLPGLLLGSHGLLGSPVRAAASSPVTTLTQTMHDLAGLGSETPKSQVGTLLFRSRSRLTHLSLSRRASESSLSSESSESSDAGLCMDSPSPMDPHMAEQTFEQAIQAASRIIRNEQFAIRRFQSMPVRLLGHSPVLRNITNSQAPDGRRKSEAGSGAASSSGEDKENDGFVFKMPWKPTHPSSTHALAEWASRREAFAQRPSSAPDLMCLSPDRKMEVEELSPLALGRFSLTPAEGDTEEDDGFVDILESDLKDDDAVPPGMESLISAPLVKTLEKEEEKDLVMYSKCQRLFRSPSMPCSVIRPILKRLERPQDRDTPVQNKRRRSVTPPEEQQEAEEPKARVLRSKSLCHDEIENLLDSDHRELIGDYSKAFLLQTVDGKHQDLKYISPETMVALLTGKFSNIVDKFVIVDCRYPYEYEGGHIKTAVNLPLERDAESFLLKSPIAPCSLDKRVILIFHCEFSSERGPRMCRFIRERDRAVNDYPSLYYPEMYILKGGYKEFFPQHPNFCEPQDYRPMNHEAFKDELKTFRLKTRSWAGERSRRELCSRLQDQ

[2] = target: T2, M-phase inducer phosphatase 1 (Homo sapiens, UniProt P30304); assay: Inhibitory activity against human Cdc25A phosphatase
T2 sequence (P30304 whole entry): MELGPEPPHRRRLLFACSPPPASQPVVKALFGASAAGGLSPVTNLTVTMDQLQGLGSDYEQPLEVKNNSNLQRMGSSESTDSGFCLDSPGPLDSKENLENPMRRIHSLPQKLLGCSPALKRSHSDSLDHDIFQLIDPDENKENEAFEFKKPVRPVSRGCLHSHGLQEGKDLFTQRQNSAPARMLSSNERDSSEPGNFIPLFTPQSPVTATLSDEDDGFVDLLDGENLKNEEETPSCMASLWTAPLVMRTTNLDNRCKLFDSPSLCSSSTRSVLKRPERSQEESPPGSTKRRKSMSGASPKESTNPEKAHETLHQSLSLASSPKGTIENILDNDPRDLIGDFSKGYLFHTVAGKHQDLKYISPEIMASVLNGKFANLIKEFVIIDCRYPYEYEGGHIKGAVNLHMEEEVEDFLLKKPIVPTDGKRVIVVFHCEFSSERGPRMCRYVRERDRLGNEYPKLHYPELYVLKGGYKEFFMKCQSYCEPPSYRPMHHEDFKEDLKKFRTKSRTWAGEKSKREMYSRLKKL

HCT-116 = assay: Cytotoxicity against HCT116 cell line; assay type: functional, cell-based; conditions: Homo sapiens; in short: as §1
[3] = target: T3, Tyrosine-protein phosphatase non-receptor type 1 (Homo sapiens, UniProt P18031); assay: Inhibitory activity against human PTP1B
T3 sequence (P18031 whole entry): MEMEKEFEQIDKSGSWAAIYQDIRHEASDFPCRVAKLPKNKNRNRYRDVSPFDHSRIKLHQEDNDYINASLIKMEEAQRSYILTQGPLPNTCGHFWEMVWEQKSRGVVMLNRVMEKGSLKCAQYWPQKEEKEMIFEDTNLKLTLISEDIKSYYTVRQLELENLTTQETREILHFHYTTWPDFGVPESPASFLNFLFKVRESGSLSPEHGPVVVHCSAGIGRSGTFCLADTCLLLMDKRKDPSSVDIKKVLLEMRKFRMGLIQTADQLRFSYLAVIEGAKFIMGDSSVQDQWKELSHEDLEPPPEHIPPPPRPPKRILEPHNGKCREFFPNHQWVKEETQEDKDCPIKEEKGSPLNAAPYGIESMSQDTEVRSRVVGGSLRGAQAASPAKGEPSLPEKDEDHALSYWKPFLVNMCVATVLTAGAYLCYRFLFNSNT
In short: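 GST–PTP1B (30–40 nM) in 50 mM MOPs pH 6.5 with 2 mM DTT, 1 mM EDTA and 2% DMSO. Substrate was 2 mM pNPP.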

Compound | IC50 ([1]; read-out: IC50) [µM] | IC50 ([2]; read-out: IC50) [µM] | IC50 [3] | IC50 ([3]; read-out: IC50) [µM] | IC50 [1] | IC50 [2] | IC50 (A549) [µM] | IC50 (HCT-116) [µM]
COc1ccc(NC2=C(C(C)C)C(=O)C(=O)c3c2ccc2c3CCCC2(C)C)cc1 | 4.09 | 11.8 | Not Active |  |  |  | 9.19 | 5.51
CC(C)C1=C(Nc2ccc([N+](=O)[O-])cc2)c2ccc3c(c2C(=O)C1=O)CCCC3(C)C |  |  | Not Active |  | Not Active | Not Active | 5.34 | 7.1
Cc1ccc(NC2=C(C(C)C)C(=O)C(=O)c3c2ccc2c3CCCC2(C)C)cc1 | 7.54 | 27.6 | Not Active |  |  |  | 4.25 | 24.9
CC(C)C1=C(Sc2ccccc2)c2ccc3c(c2C(=O)C1=O)CCCC3(C)C | 5.07 | 3.97 |  | 10.4 |  |  | 26.6 | 5.75
CC(C)C1=C(Sc2ccc(Br)cc2)c2ccc3c(c2C(=O)C1=O)CCCC3(C)C | 3.78 | 20.3 |  | 7.19 |  |  | 5.07 | 4.94
CC(C)C1=C(Sc2ccc(F)cc2)c2ccc3c(c2C(=O)C1=O)CCCC3(C)C | 2.58 | 22.1 |  | 4.55 |  |  | 1.25 | 5.71
CC(=O)Nc1ccc(SC2=C(C(C)C)C(=O)C(=O)c3c2ccc2c3CCCC2(C)C)cc1 | 4.85 | 5.96 |  | 9.05 |  |  | 15.4 | 5.18
CC(C)C1=C(c2ccccc2)c2ccc3c(c2C(=O)C1=O)CCCC3(C)C | 3.16 | 3.96 |  | 4.11 |  |  | 6.24 | 6.28
CC(C)C1=C(Nc2ccccc2)c2ccc3c(c2C(=O)C1=O)CCCC3(C)C | 3.99 | 8.81 |  | 27.2 |  |  | 19.1 | 6.25

The next lines start with results.

IC50 ([1]; read-out: IC50) [µM] | IC50 ([2]; read-out: IC50) [µM] | IC50 [3] | IC50 ([3]; read-out: IC50) [µM] | IC50 [1] | IC50 [2] | Compound | IC50 (A549) [µM] | IC50 (HCT-116) [µM]
3.63 | 5.43 |  | 7.57 |  |  | CC(C)C1=C(Sc2ccc(Br)cc2)c2ccccc2C(=O)C1=O | 5.93 | 5.85
5.33 | 6.87 |  | 19.1 |  |  | CC(C)C1=C(Nc2ccc([N+](=O)[O-])cc2)c2ccccc2C(=O)C1=O | 6.59 | 2.39
4.53 | 7.06 |  | 19.6 |  |  | Cc1ccc(NC2=C(C(C)C)C(=O)C(=O)c3ccccc32)cc1 | 8.2 | 6.16
8.71 | 10.9 | Not Active |  |  |  | CC(C)C1=C(Nc2ccccc2)c2ccccc2C(=O)C1=O | 25 | 8.22
10.9 | 5.86 |  | 13.7 |  |  | CC(C)C1=C(Sc2ccccc2)c2ccccc2C(=O)C1=O | 7.59 | 8.03
13.8 | 21.9 |  | 7.63 |  |  | CC(=O)Nc1ccc(SC2=C(C(C)C)C(=O)C(=O)c3ccccc32)cc1 | 7.36 | 6.32
4.63 | 4.9 | Not Active |  |  |  | COc1ccc(NC2=C(C(C)C)C(=O)C(=O)c3ccccc32)cc1 | 87 | 4.04
3.23 | 7.83 | Not Active |  |  |  | CC(C)C1=C(c2ccccc2)c2ccccc2C(=O)C1=O | 24.7 | 29.6
7.55 | 12.8 |  | 7.22 |  |  | CC(C)C1=C(Sc2ccc(F)cc2)c2ccccc2C(=O)C1=O | 20.4 | 20.8
24.1 | 11.2 | Not Active |  |  |  | CC(C)C1=Cc2ccccc2C(=O)C1=O | 4.14 | 4
 | > 70.8 | Not Active |  | Not Active |  | CC(C)C1=Cc2ccc3c(c2C(=O)C1=O)CCCC3(C)C [MILTIRONE] | 24.6 | 12.4
